23 molecules from ChEMBL document CHEMBL1139795, “Capped diaminopropionamide-glycine dipeptides are inhibitors of CC chemokine receptor 2 (CCR2)” (Bioorg Med Chem Lett, 2007) can be followed below.

SMILES strings stand for the structures. pIC50: −log10 of the molar value. Where only a bound is given, the exact number is not on record here.

The target in the first assay is C-C chemokine receptor type 2 (Homo sapiens, UniProt P41597). Briefly: Displacement of [125]MCP1 from CCR2 in human PBMCs. A digest of the protocol: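 Competition binding with 0.3 nM [125I]MCP-1 on human peripheral blood mononuclear cells at 23 °C. IC50 given as mean ± SD (n = 2) or mean ± SEM (n > 2). Single determinations are listed with n = 1.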
Chain of C-C chemokine receptor type 2 (P41597 whole entry): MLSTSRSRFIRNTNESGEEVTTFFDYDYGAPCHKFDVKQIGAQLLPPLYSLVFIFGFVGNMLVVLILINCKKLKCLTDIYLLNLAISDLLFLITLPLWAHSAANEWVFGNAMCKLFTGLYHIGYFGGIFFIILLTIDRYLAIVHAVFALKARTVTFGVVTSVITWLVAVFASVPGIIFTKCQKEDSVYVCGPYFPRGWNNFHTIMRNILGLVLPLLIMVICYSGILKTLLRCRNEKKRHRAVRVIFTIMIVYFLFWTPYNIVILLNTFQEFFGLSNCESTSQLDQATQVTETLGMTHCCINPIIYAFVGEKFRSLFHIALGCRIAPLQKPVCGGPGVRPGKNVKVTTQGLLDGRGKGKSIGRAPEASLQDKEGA
In turn, `CCOC(=O)Nc1cc(C(=O)NCC(=O)N[C@@H](CNCc2ccc(C)cc2C)C(=O)NC(C)(C)C)cc(C(F)(F)F)c1` had a pIC50 of 6.51.

As to `Cc1ccc(CNC[C@H](NC(=O)CNC(=O)c2cccc(C(F)(F)F)c2)C(=O)NCC2CC2)c(C)c1`, the pIC50 was 7.22.

For the molecule `CCCCc1ccc(CNC[C@H](NC(=O)CNC(=O)c2cccc(C(F)(F)F)c2)C(=O)NC(C)(C)C)cc1`, the pIC50 is 5.25.

As for `CCC(C)(C)NC(=O)[C@H](CNCc1ccc(C)cc1C)NC(=O)CNC(=O)c1cccc(C(F)(F)F)c1`, the negative-log IC50 (pIC50) was 6.92. Against the preceding molecule, the pIC50 is 1.67 log units higher.

`Cc1ccc(CNC[C@H](NC(=O)CNC(=O)c2cccc(C(F)(F)F)c2)C(=O)NC(C)(C)C)cc1` gave a pIC50 of 6.12.

Regarding `Cc1ccc(CNC[C@H](NC(=O)CNC(=O)c2cc(OC(F)(F)F)ccc2N)C(=O)NC(C)(C)C)c(C)c1`, the pIC50 is 7.55.

`Cc1ccc(CNC[C@H](NC(=O)CNC(=O)c2cccc(C(F)(F)F)c2)C(=O)NCC(F)(F)F)c(C)c1` gave a pIC50 of 7.26.

In the case of `Cc1ccc(CNCC[C@H](NC(=O)CNC(=O)c2cccc(C(F)(F)F)c2)C(N)=O)c(C)c1`, the pIC50 is 5.52. This pIC50 lies 1.74 log units lower than the previous one.

`Cc1ccc(CNC[C@H](NC(=O)CNC(=O)c2cccc(C(F)F)c2)C(=O)NC(C)(C)C)c(C)c1` gave a pIC50 of 6.40.

Consider `Cc1ccc(CNC[C@H](NC(=O)CNC(=O)c2cccc(C(F)(F)F)c2)C(=O)N(C)C)c(C)c1`, for which the pIC50 is 6.60.

`CC(C)(C)NC(=O)[C@H](CNCc1ccc(S(C)(=O)=O)cc1)NC(=O)CNC(=O)c1cccc(C(F)(F)F)c1` showed a pIC50 of 5.14. This pIC50 lies 1.46 log units lower than the previous one.

Consider `CCc1ccc(CNC[C@H](NC(=O)CNC(=O)c2cccc(C(F)(F)F)c2)C(=O)NC(C)(C)C)c(C)c1`, for which the pIC50 is 7.44.

`COc1ccc(CNC[C@H](NC(=O)CNC(=O)c2cccc(C(F)(F)F)c2)C(=O)NC(C)(C)C)cc1` showed a pIC50 of 5.96.

In turn, `Cc1ccc(CNC[C@H](NC(=O)CNC(=O)c2cccc(C(F)(F)F)c2)C(=O)NC2CCCCC2)c(C)c1` had a pIC50 of 6.82.

Molecule `Cc1ccc(CNC[C@H](NC(=O)CNC(=O)c2cc(NCC(C)C)cc(C(F)(F)F)c2)C(=O)NC(C)(C)C)c(C)c1` gave a pIC50 of 6.89.

Regarding `CCNC(=O)[C@H](CNCc1ccc(C)cc1C)NC(=O)CNC(=O)c1cccc(C(F)(F)F)c1`, the pIC50 is 6.96.

For the molecule `CCNC(=O)[C@@H](CNC(=O)CNC(=O)c1cccc(C(F)(F)F)c1)NCc1ccc(C)cc1C`, the pIC50 was 4.66.

`Cc1ccc(CNC[C@H](NC(=O)CNC(=O)c2cccc(C(F)(F)F)c2)C(=O)N2CCOCC2)c(C)c1` gave a pIC50 of 6.31.

`CN(C)c1ccc(CNC[C@H](NC(=O)CNC(=O)c2cccc(C(F)(F)F)c2)C(=O)NC(C)(C)C)cc1` had a pIC50 of 6.37.

`Cc1cc(Br)ccc1CNC[C@H](NC(=O)CNC(=O)c1cccc(C(F)(F)F)c1)C(=O)NC(C)(C)C` had a pIC50 of 6.80.

For `Cc1ccc(CNC[C@H](NC(=O)CNC(=O)c2cc(NCc3ccccc3)cc(C(F)(F)F)c2)C(=O)NC(C)(C)C)c(C)c1`, the pIC50 was 6.96.

The target of the next assay is T1, C-C chemokine receptor type 1 (Homo sapiens) (UniProt P32246).
T1 sequence (whole entry): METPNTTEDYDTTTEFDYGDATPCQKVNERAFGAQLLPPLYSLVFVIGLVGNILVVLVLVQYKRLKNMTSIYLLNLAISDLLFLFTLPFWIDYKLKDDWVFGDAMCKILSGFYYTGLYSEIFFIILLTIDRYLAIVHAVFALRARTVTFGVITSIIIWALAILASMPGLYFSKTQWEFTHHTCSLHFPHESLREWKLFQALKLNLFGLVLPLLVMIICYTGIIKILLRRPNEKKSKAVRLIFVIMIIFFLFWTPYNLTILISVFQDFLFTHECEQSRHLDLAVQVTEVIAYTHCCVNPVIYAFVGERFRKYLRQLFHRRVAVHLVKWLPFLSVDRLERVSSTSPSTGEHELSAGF
In words: Inhibition of CCR1 at 10 uM.
In turn, `CCOC(=O)Nc1cc(C(=O)NCC(=O)N[C@@H](CNCc2ccc(C)cc2C)C(=O)NC(C)(C)C)cc(C(F)(F)F)c1` showed an inhibition of under 30%.

In the case of `Cc1ccc(CNC[C@H](NC(=O)CNC(=O)c2cccc(C(F)(F)F)c2)C(=O)NCC2CC2)c(C)c1`, the inhibition is under 30%.

`CCCCc1ccc(CNC[C@H](NC(=O)CNC(=O)c2cccc(C(F)(F)F)c2)C(=O)NC(C)(C)C)cc1` had an inhibition of under 30%.

Molecule `CCC(C)(C)NC(=O)[C@H](CNCc1ccc(C)cc1C)NC(=O)CNC(=O)c1cccc(C(F)(F)F)c1` came in with an inhibition of under 30%.

`Cc1ccc(CNC[C@H](NC(=O)CNC(=O)c2cccc(C(F)(F)F)c2)C(=O)NC(C)(C)C)cc1`: the inhibition was under 30%.

As for `Cc1ccc(CNC[C@H](NC(=O)CNC(=O)c2cc(OC(F)(F)F)ccc2N)C(=O)NC(C)(C)C)c(C)c1`, the inhibition was under 30%.

Turning to `Cc1ccc(CNC[C@H](NC(=O)CNC(=O)c2cccc(C(F)(F)F)c2)C(=O)NCC(F)(F)F)c(C)c1`, the inhibition is under 30%.

`Cc1ccc(CNCC[C@H](NC(=O)CNC(=O)c2cccc(C(F)(F)F)c2)C(N)=O)c(C)c1` yielded an inhibition of under 30%.

Turning to `Cc1ccc(CNC[C@H](NC(=O)CNC(=O)c2cccc(C(F)F)c2)C(=O)NC(C)(C)C)c(C)c1`, the inhibition is under 30%.

`Cc1ccc(CNC[C@H](NC(=O)CNC(=O)c2cccc(C(F)(F)F)c2)C(=O)N(C)C)c(C)c1`: the inhibition is under 30%.

For `CC(C)(C)NC(=O)[C@H](CNCc1ccc(S(C)(=O)=O)cc1)NC(=O)CNC(=O)c1cccc(C(F)(F)F)c1`, the inhibition was under 30%.

Regarding `CCc1ccc(CNC[C@H](NC(=O)CNC(=O)c2cccc(C(F)(F)F)c2)C(=O)NC(C)(C)C)c(C)c1`, the inhibition was under 30%.

As for `COc1ccc(CNC[C@H](NC(=O)CNC(=O)c2cccc(C(F)(F)F)c2)C(=O)NC(C)(C)C)cc1`, the inhibition is under 30%.

Regarding `Cc1ccc(CNC[C@H](NC(=O)CNC(=O)c2cccc(C(F)(F)F)c2)C(=O)NC2CCCCC2)c(C)c1`, the inhibition was under 30%.

Molecule `Cc1ccc(CNC[C@H](NC(=O)CNC(=O)c2cc(NCC(C)C)cc(C(F)(F)F)c2)C(=O)NC(C)(C)C)c(C)c1` had an inhibition of under 30%.

For `CCNC(=O)[C@H](CNCc1ccc(C)cc1C)NC(=O)CNC(=O)c1cccc(C(F)(F)F)c1`, the inhibition is under 30%.

`CCNC(=O)[C@@H](CNC(=O)CNC(=O)c1cccc(C(F)(F)F)c1)NCc1ccc(C)cc1C` had an inhibition of under 30%.

For the molecule `Cc1ccc(CNC[C@H](NC(=O)CNC(=O)c2cccc(C(F)(F)F)c2)C(=O)N2CCOCC2)c(C)c1`, the inhibition was under 30%.

On to `CN(C)c1ccc(CNC[C@H](NC(=O)CNC(=O)c2cccc(C(F)(F)F)c2)C(=O)NC(C)(C)C)cc1`, for which the inhibition is under 30%.

`Cc1cc(Br)ccc1CNC[C@H](NC(=O)CNC(=O)c1cccc(C(F)(F)F)c1)C(=O)NC(C)(C)C`: the inhibition is under 30%.

On to `Cc1ccc(CNC[C@H](NC(=O)CNC(=O)c2cc(NCc3ccccc3)cc(C(F)(F)F)c2)C(=O)NC(C)(C)C)c(C)c1`, for which the inhibition is under 30%.

On to `Cc1ccc(CNC[C@@H](C)NC(=O)CNC(=O)c2cccc(C(F)(F)F)c2)c(C)c1`, for which the inhibition is under 30%.

`Cc1ccc(CNC[C@H](NC(=O)CNC(=O)c2cccc(C(F)(F)F)c2)C(C)C)c(C)c1` yielded an inhibition of under 30%.
